Data: ChEMBL document CHEMBL1145052, “Design and synthesis of novel pyridoxine 5'-phosphonates as potential antiischemic agents” (J Med Chem, 2003)

Tests used:
[1] = system: Rattus norvegicus; assay: Ability of compound to reduce the infarct size in rat administered via bolus at 0.02 mmol/kg; format: functional
How it was run: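 Male Wistar rats, carotid artery and jugular vein cannulated, LAD snare placed, 30 min stabilization. Bolus injection 0.02 mmol/kg given 5 min before LAD occlusion; saline infusion controls. 25 min ischemia, 2 h reperfusion. Area at risk delineated with Evans blue (2% w/v). AR pieces stained with NBT (0.5 mg/mL) for 40 min at 37 °C. Infarct size expressed as % of AR.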

[2] = species on record: Rattus norvegicus; assay: Fatty acid oxidation was measured using [3H]- palmitate in perfusing rat heart; format: functional
How it was run: (§1)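 Isolated, spontaneously beating rat hearts under aerobic perfusion for 60 min. Test agents perfused at 1 mM, DCA positive control at 3 mM, untreated controls; n = 6 hearts per group. [3H]-palmitate and [14C]-glucose perfused together to measure fatty acid and glucose oxidation simultaneously.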

[3] = species on record: Rattus norvegicus; assay: Glucose oxidation was measured using [C14] Glucose in perfusing rat heart; format: functional; how it was run: as §1
[4] = species on record: Rattus norvegicus; assay: Inhibitory activity against ATP receptor in isolated perfused rat heart

SMILES | Reduction [1] | Activity [2] | Activity [3] | Activity [4]
Cc1ncc2c(c1O)COC2(O)C(F)(F)P(=O)(O)O (centres undefined) | 46% | 414 | 2339 | –
Cc1ncc(COP(=O)(O)O)c(C=O)c1O [PYRIDOXAL PHOSPHATE ANHYDROUS] | 33% | 398 | 2253 | 10 µM
Cc1ncc(C(O)P(=O)(O)O)c(O)c1O (centres undefined) | 19% | – | – | –
Cc1ncc(CP(=O)(O)O)c(O)c1O | 20% | – | – | –
